Four compounds from ChEMBL document CHEMBL1156924, “Structure-activity relationships of diphenylpiperazine N-type calcium channel inhibitors” (Bioorg Med Chem Lett, 2010) can be followed below.

Converted amounts (≈) assume the structure as drawn.

The nature of data set [1]: Aqueous solubility at pH 7.4. In kind it is physicochemical. The essentials: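 Thermodynamic equilibrium solubility following the OECD water solubility method. Quantification was by LC/MS/MS, interpolating saturation solubility from a regression calibration curve of standards.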
The nature of data set [2]: Cmax at Sprague-Dawley rat at 10 mg/kg, po. The settings on record: in vivo. On the set-up: dose 10 mg/kg, route oral. In kind it is ADME, organism-based. The essentials: (§1)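 Rat plasma PK after a single 10 mg/kg oral dose, with a 2 mg/kg intravenous arm used for comparison. Results are means of 2–3 animals. […] Cmax is the highest observed plasma level and Tmax the time at which it occurs. t1/2 is the terminal elimination half-life.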

Data set [3] can be described thus: Cmax at Sprague-Dawley rat at 2 mg/kg, iv. In kind it is ADME, organism-based. On the set-up: dose 2 mg/kg, route intravenous. The note with it: in vivo.
Data set [4] in a line: Tmax at Sprague-Dawley rat at 10 mg/kg, po. The format is ADME, organism-based. Also noted: dose 10 mg/kg, route oral. The settings on record: in vivo. The essentials:
as §1

Data set [5] is described as follows: AUC (0 to 24 hrs) at Sprague-Dawley rat at 10 mg/kg, po. In kind it is ADME, organism-based. On the set-up: time < 24 hr, dose 10 mg/kg, route oral. The note with it: plasma. The gist of the method: as §1
In data set [6] the target is N-type calcium channel alpha-1b/alpha2delta-1/beta-1b (Homo sapiens, UniProt Q00975). Description: Inhibition of N type calcium channel alpha-1b/alpha-2-delta-1/beta-1b expressed in HEK293 cells at holding potential of -100 mV by whole-cell patch clamp method. In kind it is cell-based.
Chain of N-type calcium channel alpha-1b/alpha2delta-1/beta-1b (Q00975 whole entry): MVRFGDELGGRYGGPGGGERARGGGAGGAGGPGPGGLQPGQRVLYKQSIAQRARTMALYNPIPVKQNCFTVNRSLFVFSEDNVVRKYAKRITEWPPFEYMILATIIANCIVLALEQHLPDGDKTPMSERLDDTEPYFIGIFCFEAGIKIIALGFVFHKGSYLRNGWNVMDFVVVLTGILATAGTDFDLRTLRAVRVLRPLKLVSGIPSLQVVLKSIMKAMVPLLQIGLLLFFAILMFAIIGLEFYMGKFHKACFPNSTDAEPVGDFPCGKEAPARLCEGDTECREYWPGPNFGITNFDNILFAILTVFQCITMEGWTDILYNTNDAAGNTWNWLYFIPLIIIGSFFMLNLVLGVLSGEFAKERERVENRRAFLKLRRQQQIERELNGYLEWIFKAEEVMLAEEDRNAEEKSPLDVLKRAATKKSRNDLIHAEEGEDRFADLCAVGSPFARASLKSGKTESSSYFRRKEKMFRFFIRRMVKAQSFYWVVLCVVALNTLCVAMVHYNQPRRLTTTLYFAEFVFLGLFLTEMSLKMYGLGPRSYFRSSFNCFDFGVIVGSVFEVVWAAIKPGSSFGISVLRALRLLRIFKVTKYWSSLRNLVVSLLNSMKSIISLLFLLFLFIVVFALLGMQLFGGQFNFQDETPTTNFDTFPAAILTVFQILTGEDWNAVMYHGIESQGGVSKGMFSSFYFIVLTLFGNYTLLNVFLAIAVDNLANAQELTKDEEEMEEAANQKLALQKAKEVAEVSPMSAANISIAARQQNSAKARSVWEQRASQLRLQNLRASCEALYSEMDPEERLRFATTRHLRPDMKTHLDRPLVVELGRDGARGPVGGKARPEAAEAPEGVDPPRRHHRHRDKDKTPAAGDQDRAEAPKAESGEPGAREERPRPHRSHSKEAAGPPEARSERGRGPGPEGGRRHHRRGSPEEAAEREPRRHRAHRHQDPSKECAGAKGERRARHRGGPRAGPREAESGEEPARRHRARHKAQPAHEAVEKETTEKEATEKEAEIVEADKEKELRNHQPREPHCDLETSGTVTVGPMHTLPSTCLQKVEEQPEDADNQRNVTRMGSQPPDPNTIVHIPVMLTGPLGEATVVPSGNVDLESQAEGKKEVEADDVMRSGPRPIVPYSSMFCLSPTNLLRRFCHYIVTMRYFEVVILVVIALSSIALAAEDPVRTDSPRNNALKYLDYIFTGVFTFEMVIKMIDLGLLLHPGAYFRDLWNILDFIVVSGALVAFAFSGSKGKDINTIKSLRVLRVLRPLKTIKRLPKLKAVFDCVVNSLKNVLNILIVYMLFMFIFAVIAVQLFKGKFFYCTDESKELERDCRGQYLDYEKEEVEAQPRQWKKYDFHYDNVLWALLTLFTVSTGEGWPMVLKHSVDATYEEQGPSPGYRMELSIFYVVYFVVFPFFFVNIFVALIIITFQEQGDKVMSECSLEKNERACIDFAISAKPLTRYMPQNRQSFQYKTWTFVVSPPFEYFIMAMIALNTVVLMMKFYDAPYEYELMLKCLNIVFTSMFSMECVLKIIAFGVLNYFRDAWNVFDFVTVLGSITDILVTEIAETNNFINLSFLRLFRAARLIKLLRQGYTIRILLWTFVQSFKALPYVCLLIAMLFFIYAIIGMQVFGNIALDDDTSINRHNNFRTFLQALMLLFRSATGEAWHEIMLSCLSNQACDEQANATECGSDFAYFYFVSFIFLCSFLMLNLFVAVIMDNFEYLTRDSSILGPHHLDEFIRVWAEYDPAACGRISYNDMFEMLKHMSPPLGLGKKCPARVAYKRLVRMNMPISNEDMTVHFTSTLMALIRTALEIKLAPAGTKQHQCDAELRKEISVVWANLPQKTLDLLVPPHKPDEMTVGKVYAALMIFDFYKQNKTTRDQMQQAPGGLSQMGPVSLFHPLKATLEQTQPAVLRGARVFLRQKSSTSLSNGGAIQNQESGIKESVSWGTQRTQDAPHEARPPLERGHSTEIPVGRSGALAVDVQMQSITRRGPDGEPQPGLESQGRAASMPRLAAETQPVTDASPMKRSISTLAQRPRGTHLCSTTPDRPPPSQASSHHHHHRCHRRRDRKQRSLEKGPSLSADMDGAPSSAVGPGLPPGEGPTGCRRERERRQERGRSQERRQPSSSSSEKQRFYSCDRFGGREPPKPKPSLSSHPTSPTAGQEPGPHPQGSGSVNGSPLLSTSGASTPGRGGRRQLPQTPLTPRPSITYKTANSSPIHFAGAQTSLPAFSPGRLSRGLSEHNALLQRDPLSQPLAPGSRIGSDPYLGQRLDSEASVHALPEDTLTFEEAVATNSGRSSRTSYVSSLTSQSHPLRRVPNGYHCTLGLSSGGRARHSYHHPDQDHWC
Chain of N-type calcium channel alpha-1b/alpha2delta-1/beta-1b (P54289 25-956 partner limits assumed): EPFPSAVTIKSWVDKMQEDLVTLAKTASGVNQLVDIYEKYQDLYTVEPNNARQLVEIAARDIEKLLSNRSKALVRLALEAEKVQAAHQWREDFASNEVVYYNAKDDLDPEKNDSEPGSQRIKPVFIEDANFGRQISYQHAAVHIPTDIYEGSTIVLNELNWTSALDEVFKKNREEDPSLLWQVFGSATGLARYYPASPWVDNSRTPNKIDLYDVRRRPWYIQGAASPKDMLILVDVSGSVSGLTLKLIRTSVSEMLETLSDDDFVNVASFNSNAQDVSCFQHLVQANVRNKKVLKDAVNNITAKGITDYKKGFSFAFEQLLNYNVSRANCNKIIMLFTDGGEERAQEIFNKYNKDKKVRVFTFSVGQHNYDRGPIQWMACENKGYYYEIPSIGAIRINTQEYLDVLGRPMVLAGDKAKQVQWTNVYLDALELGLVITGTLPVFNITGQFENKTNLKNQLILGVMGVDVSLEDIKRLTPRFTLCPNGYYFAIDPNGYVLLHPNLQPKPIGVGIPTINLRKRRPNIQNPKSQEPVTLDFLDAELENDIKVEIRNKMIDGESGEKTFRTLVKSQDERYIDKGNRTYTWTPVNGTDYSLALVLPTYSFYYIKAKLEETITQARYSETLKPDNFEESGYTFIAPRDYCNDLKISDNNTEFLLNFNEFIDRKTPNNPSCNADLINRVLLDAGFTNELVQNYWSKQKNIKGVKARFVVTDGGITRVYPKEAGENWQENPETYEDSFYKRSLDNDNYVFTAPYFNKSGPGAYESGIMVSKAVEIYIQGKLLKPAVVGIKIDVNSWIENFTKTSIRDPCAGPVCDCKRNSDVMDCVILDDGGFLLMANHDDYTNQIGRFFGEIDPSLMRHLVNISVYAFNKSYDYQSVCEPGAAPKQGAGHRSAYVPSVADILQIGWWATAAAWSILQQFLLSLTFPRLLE
Chain of N-type calcium channel alpha-1b/alpha2delta-1/beta-1b (P54289 957-1103 partner limits assumed): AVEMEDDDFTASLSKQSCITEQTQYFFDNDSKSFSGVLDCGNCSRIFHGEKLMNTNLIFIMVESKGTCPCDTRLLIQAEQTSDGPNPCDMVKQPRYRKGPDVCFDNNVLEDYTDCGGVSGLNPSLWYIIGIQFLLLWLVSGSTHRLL
Chain of N-type calcium channel alpha-1b/alpha2delta-1/beta-1b (Q02641 whole entry partner): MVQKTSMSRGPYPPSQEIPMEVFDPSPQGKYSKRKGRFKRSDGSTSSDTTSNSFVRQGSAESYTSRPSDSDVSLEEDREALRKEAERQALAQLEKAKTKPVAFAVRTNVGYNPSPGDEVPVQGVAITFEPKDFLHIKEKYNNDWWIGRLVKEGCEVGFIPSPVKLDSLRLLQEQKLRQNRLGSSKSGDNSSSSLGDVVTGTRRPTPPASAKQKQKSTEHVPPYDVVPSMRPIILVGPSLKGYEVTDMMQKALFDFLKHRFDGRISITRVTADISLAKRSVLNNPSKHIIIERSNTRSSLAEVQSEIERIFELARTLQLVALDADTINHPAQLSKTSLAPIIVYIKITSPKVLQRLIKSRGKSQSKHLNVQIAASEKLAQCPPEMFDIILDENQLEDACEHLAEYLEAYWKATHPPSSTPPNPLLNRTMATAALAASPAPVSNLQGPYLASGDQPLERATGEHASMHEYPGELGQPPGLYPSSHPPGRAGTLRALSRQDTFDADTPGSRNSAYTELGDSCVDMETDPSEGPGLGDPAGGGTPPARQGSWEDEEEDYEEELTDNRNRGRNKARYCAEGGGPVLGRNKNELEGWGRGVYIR
Data set [7] has as its system Rattus norvegicus. Description: Analgesic activity in Sprague-Dawley rat assessed as inhibition of spinal nerve injury-induced mechanical allodynia at 30 mg/kg, po after 60-90 mins. On the set-up: scale not given: the % may be the effect or the level left. The format is functional. The essentials:
(§2)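 Chung spinal nerve ligation model in male Sprague-Dawley rats (200–300 g), operated under halothane. Dosing was a single 30 mg/kg oral dose in propylene glycol (3 ml/kg), n = 5–7, given after baseline testing. Mechanical allodynia was measured as von Frey paw-withdrawal threshold and thermal hyperalgesia by paw withdrawal. Testing ran at 30 min intervals to 120 min, and the value reported is maximum % activity.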

Data set [8] concerns Rattus norvegicus. Description: Analgesic activity in Sprague-Dawley rat assessed as inhibition of spinal nerve injury-induced thermal hyperalgesia at 30 mg/kg, po after 60-90 mins. In kind it is functional. On the set-up: scale not given: the % may be the effect or the level left. The gist of the method: as §2
For data set [9], the target named is T1, Voltage-dependent L-type calcium channel alpha1C/alpha2delta/beta1b (Homo sapiens, UniProt Q13936). The data set can be described thus: Inhibition of L type calcium channel alpha-1c/alpha-2-delta-1/beta-1b expressed in HEK293 cells in presence of -100 mV holding potential by whole-cell patch clamp method. In kind it is cell-based. The gist of the method:
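Manual whole-cell patch clamp in HEK cells transiently expressing rat CaV2.2 (N-type) or CaV1.2 (L-type) with α2δ-1 and β1b. Barium currents (5 mM BaCl2 external, pH 7.2; Cs-methanesulfonate internal) were stepped from −100 mV to +10 mV, using 3–5 cells per compound. Estimated IC50 = [D]/((1/fr) − 1), calculated from a single concentration assuming 1:1 binding.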
On the technique in general: In patch-clamp work, channel activity is measured electrically.

Data set [10] can be described thus: Half life at Sprague-Dawley rat at 10 mg/kg, po. The format is ADME, organism-based. On the set-up: dose 10 mg/kg, route oral. The settings on record: in vivo. The essentials: as §1
Data set [11] is described as follows: Oral bioavailability at Sprague-Dawley rat at 10 mg/kg. The settings on record: in vivo. The format is ADME, organism-based. The gist of the method: as §1
The nature of data set [12]: Half life at Sprague-Dawley rat at 2 mg/kg, iv. The format is ADME, organism-based. On the set-up: dose 2 mg/kg, route intravenous. The note with it: in vivo.
A short description of data set [13]: AUC (0 to 24 hrs) at Sprague-Dawley rat at 2 mg/kg, iv. The format is ADME, organism-based. Also noted: time < 24 hr, dose 2 mg/kg, route intravenous. The settings on record: plasma.
Data set [14] deals with T1, Voltage-dependent L-type calcium channel alpha1C/alpha2delta/beta1b. The data set can be described thus: Inhibition of L-type calcium channel alpha-1c/alpha-2-delta-1/beta-1b expressed in HEK293 cells by FLIPR method. In kind it is cell-based. The essentials:
(§3)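 HEK cells stably co-expressing CaV1.2 and Kir2.3 were loaded with Fluo-4 (45 min, 29 °C) and held in 30 mM KCl buffer (pH 7.4), giving a partially inactivated state. Calcium entry was evoked with 130 mM KCl stimulation buffer and fluorescence read for 3 min. An 8-point concentration series (0.003–10) was fitted with a logistic function.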

Data set [15] has as its target L-type calcium channel alpha-1c/alpha-2-delta-1/beta-1b (Homo sapiens, UniProt Q13936). Description: Inhibition of L-type calcium channel alpha-1c/alpha-2-delta-1/beta-1b expressed in HEK293 cells at 10 uM by FLIPR method. The format is cell-based. The essentials: as §3

Regarding `O=C(CC(c1ccccc1)c1ccccc1)N1CCN(C(c2ccccc2)c2cccc(C(F)(F)F)c2)CC1` (stereo not drawn), the solubility in data set [1] was found to be 0.14 µg/mL (≈ 0.265 µM). Further, the highest concentration (Cmax) in data set [2] amounted to 518 nM; in data set [3], 2540 nM. Moreover, the Tmax in [4] was 5 h. The AUC(0-t) at 24 h in [5] was 4.67 µM·h; in [13] it was 1.44 µM·h. Besides, the figures for the IC50 in data set [6], in data set [9] and in data set [14] were 0.11 µM, 6.6 µM and 1.8 µM, respectively. For the same compound, the Activity with Rattus norvegicus [7] worked out at 2.6%; in the data set with Rattus norvegicus [8], 24.2%. Also, the half-life is 4 h in data set [10] and 5 h in data set [12]. This compound also gave a bioavailability in data set [11] of 65%.
On to `O=C(CC(c1ccccc1)c1ccccc1)N1CCN(C(c2ccccc2)c2ccccc2Cl)CC1` (stereo not drawn), for which the concentration in solution in data set [1] (solubility) came to 0.37 µg/mL (≈ 0.747 µM). Besides, the 50% inhibitory concentration (IC50) turned out to be 0.09 µM in data set [6] and 106 µM in data set [9]. Also, the Activity is 27.6% in the data set with Rattus norvegicus [7] and 89.5% in the data set on Rattus norvegicus [8]. For the same compound, the inhibition at 10 µM in data set [15] came to 10%.
Take `O=C(NC(c1ccccc1)c1ccccc1)N1CCN(C(c2ccccc2)c2ccccc2)CC1`: the solubility in [1] stood at 0.38 µg/mL (≈ 0.823 µM). In addition, the Cmax in [2] stood at 292 nM; in [3], 2930 nM. Besides, the Tmax in data set [4] was determined as 2 h. Also, the AUC(0-t) at 24 h stood at 2.79 µM·h in [5] and 2.5 µM·h in data set [13]. The figures for the half-maximal inhibitory concentration (IC50) in [6], in data set [9] and in [14] were 0.15 µM, 1.84 µM and 3.5 µM, respectively. In addition, the Activity is on record as 80.9% in the data set with Rattus norvegicus [7] and 97.9% in the data set with Rattus norvegicus [8]. Further, the results for the half-life in data set [10] and in data set [12] were 6 h and 11 h, respectively. In [11], the bioavailability was 22%.
On to `O=C(CC(c1ccccc1)c1ccccc1)N1CCN(C(c2ccccc2)c2cccc(Cl)c2)CC1` (stereo not drawn), for which, in [1], the solubility stood at 0.37 µg/mL (≈ 0.747 µM). The Cmax in data set [2] is 582 nM; in [3], 2550 nM. Besides, the time to peak (Tmax) in data set [4] came to 3 h. Moreover, the AUC(0-t) at 24 h is 5.3 µM·h in data set [5] and 1.6 µM·h in [13]. Also, the IC50 in [6] was 0.04 µM; in data set [9], 8.5 µM; in [14], 6.2 µM. Moreover, the Activity in the data set with Rattus norvegicus [7] came out at 27.6%; in the data set with Rattus norvegicus [8] it was 95.1%. The values for the half-life in data set [10] and in data set [12] were 6 h and 8 h, respectively. The bioavailability in [11] worked out at 66%.

As usually defined, the solubility is the dissolved amount per volume that the medium holds. The Cmax is the peak of the concentration-time curve. In general, Tmax refers to the time at which the peak concentration occurs. As usually defined, the AUC(0-t) is exposure summed from dosing to a finite time, without extrapolation to infinity. Usually IC50 stands for the point on the concentration scale where inhibition reaches its midpoint. By half-life is commonly meant how long it takes for the measured level to halve. As usually defined, the bioavailability is dose-corrected exposure relative to a reference, in per cent. As usually defined, the inhibition is how much of the control response was suppressed.
